Measured values as given in ChEMBL document CHEMBL3352460, “Synthesis and biological evaluation of novel biaryl type α-noscapine congeners” (Bioorg Med Chem Lett, 2014).
Activity calls are given as the source filed them. The rule behind the calls is not given here.

Legend:
Format in all cases: functional, cell-based
[1] = tested on: A549; experiment: Antiproliferative activity against human A549 cells after 72 hrs by MTS assay; conditions: A549, 72 h
Procedure, shortened: (§1)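 Cells grown in medium with L-glutamine, 10% fetal bovine serum and 1% penicillin/streptomycin, seeded at 5 × 10³ cells per well, then exposed for 72 h to a rising concentration series. Proliferation read by MTS reagent: 3 h incubation, absorbance at 490 nm. IC50 given as mean ± S.D. of three separate experiments.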

[2] = tested on: MCF7; experiment: Induction of apoptosis in human MCF7 cells assessed as condensed chromatin at 25 uM after 72 hrs by DAPI staining-based fluorescence analysis
Procedure, shortened: (§2)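 MCF-7 cells (2 × 10³) grown on poly-L-lysine-coated coverslips, treated at 25 µM for 72 h. Then fixed in cold methanol, washed in PBS, stained with DAPI and mounted. Nuclei imaged by fluorescence microscopy; apoptosis scored by nuclear condensation, membrane blebs and apoptotic bodies.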

[3] = tested on: MCF7; experiment: Induction of apoptosis in human MCF7 cells assessed as fragmented nuclei at 25 uM after 72 hrs by DAPI staining-based fluorescence analysis; procedure, shortened: as §2
[4] = tested on: MCF7; experiment: Antiproliferative activity against human MCF7 cells after 72 hrs by MTS assay; conditions: MCF7, 72 h; procedure, shortened: as §1
[5] = tested on: HeLa; experiment: Antiproliferative activity against human HeLa cells after 72 hrs by MTS assay; procedure, shortened: as §1

| SMILES | IC50 [1] | Activity [2] | Activity [3] | IC50 [4] | IC50 [5] |
| --- | --- | --- | --- | --- | --- |
| CCOC(=O)c1cc(-c2c3c(c(OC)c4c2OCO4)[C@H]([C@H]2OC(=O)c4c2ccc(OC)c4OC)N(C)CC3)ccc1Cl | 33.8 µM | Active | Active | 18.8 µM | 9 µM |
| COc1ccc2c(c1OC)C(=O)O[C@@H]2[C@H]1c2c(c(-c3ccc(C(F)(F)F)cc3)c3c(c2OC)OCO3)CCN1C | 57.3 µM |  |  | 41.3 µM | 22.8 µM |
| COc1ccc2c(c1OC)C(=O)O[C@@H]2[C@H]1c2c(c(-c3cccnc3)c3c(c2OC)OCO3)CCN1C | 31.6 µM |  |  | 16.6 µM | 8.9 µM |
| COc1ccc2c(c1OC)C(=O)O[C@@H]2[C@H]1c2c(cc3c(c2OC)OCO3)CCN1C [NOSCAPINE] | 62.9 µM |  |  | 42.3 µM | 24 µM |
| C=Cc1ccc(-c2c3c(c(OC)c4c2OCO4)[C@H]([C@H]2OC(=O)c4c2ccc(OC)c4OC)N(C)CC3)cc1 | 42.7 µM | Active | Active | 34.3 µM | 20.3 µM |
| CCOC(=O)c1ccc(-c2c3c(c(OC)c4c2OCO4)[C@H]([C@H]2OC(=O)c4c2ccc(OC)c4OC)N(C)CC3)cc1 | 53.1 µM | Active | Active | 40.7 µM | 21.2 µM |
| COc1ccc2c(c1OC)C(=O)O[C@@H]2[C@H]1c2c(c(-c3cccc(NC(C)=O)c3)c3c(c2OC)OCO3)CCN1C | 32.6 µM | Active | Active | 17.8 µM | 9.2 µM |
